Sampled rows, rich in hits. Any-hit rate of the full collection: about 0.58%.
PglD DTNB = PglD (C. jejuni) enzyme inhibition; purified PglD enzyme, DTNB colorimetric CoA detection; 360,000 compounds, 0.098% hits; AID 602405; inhibition, % at 12.5 µM; in the data active = inhibition above about 16%, passing the limit was not always enough; inconclusive = no clear call, values can overlap the other calls
ERp5 inh = blocks human ERp5 reductase activity on insulin; 350,000 compounds, 0.05% hits; inhibition, % at 9.99 µM; ERp5 insulin aggregation, absorbance 650 nm, 90 min; AID 651711; Q15084;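 active = mean replicate inhibition above about 25%, with every replicate also reaching it, limit read from the data, passing the limit was not always enough; inconclusive = only one of those two criteria met; inactive = neither criterion met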
PDI inh = inhibitors of human protein disulfide isomerase; inhibition, % at 10 µM; P07237; PDI insulin aggregation turbidity, A650, 90 min; 350,000 compounds, 0.052% hits; AID 588391;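 active = mean inhibition across replicates of 30% or more, whatever share of single replicates reach that level; inconclusive = mean inhibition below 30% while every single replicate reaches 30%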
Target sequence (P07237 whole entry, looked up): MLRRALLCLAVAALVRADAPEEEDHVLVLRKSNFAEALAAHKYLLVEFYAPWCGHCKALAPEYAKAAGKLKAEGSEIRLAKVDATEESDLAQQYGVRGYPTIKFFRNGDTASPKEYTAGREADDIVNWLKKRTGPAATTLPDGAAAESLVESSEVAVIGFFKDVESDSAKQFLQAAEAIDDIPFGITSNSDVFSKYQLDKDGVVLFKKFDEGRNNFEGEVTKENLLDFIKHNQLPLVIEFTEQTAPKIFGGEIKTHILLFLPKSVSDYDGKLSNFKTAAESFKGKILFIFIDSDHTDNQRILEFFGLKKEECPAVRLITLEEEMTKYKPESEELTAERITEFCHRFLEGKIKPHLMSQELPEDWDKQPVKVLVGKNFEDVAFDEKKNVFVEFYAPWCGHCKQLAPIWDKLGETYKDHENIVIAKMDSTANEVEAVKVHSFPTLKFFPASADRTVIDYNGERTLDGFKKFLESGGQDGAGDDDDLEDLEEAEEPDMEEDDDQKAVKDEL
Cneo AK release = Cryptococcus neoformans lysis via adenylate kinase release | C. neoformans lysis, adenylate kinase release luminescence, 4 h; normalised: neutral wells 0, clomiphene wells 100 | 360,000 compounds, 0.2% hits | lysis activity, % at 15 µM;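 active = mean lysis activity across replicates of at least 80%, whatever share of replicates individually reach that level; inactive = mean lysis activity below 80%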
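Material – Cryptococcus neoformans yeast cells · Quantity – 5 × 10^6 yeast cells/mL · Buffer or medium – YPD medium · Compound – single dose · Timing – 4 h static compound exposure, 37 °C, read 1 h post-reagent · Signal – adenylate kinase release luminescence · Read-out basis – lysis from increased AK signal · Benchmarks – Clomiphene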
miR-122 sensor = blocks miR-122 activity in Huh7 sensor cells | 340,000 compounds, 0.3% hits | activation (reporter increase), % at 12.5 µM | AID 602342 | Huh7 miR-122 Renilla luciferase sensor, 48 h; neutral wells = 0, positive control = 100;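 active = mean replicate activation score at least 90 and every replicate individually at or above 90; inconclusive = only one of the two criteria met; inactive = neither criterion met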;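 also: higher luciferase means less miR-122 activity so hits act as miR-122 inhibitors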
PvdQ acylase = blocks Pseudomonas aeruginosa PvdQ acylase activity; purified PvdQ acylase, fluorescence plate reader; inhibition, % at 10 µM; 340,000 compounds, 0.063% hits; AID 488965; in the data active = inhibition above about 30%, passing the limit was not always enough; inconclusive = no clear call, values can overlap the other calls;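 also: 0% = vehicle neutral wells and 100% = reference inhibitor wells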
* = called active by the depositor; ? = inconclusive; . = no result shown; [ ] = another dose, or the depositor's remark.

SMILES | PglD DTNB | ERp5 inh | PDI inh | Cneo AK release | miR-122 sensor | PvdQ acylase
CC(C)CC#Cc1cnc2c(c1)C(=O)N([C@H](C)CO)C[C@H](C)[C@H](CN(C)C(=O)c1cccnc1)O2 | 0.9 | -4.5 | . | 81.8* | 17.6[16.7 µM] | .
Cc1noc(C)c1NC(=O)N(C)C[C@@H]1Oc2ccc(NC(=O)Cn3cnnn3)cc2C(=O)N([C@H](C)CO)C[C@@H]1C | -0.2 | -1.3 | . | 0.5 | -2.5[16.7 µM] | .
O=C(C[C@@H]1CC[C@@H]2[C@H](COC[C@@H](O)CN2C(=O)C2CC2)O1)NCc1ccccc1Cl | 6.1 | -2.6 | . | 51.5 | 23.4[16.7 µM] | .
COc1ccccc1NS(=O)(=O)c1cc(-c2cnc(C3CC3)o2)ccc1C | 0.0 | -0.2 | 0.4 | -1.7 | . | -12.2
C[C@@H]1CCCCO[C@H](CN(C)Cc2ccc(C(F)(F)F)cc2)[C@@H](C)CN([C@@H](C)CO)C(=O)c2cc(NC(=O)CCCN(C)C)ccc2O1 | -0.6 | -2.6 | . | 1.4 | 8.4[16.7 µM] | .
Cc1cc(C(=O)Nc2cccc3c2O[C@@H](CN(C)Cc2ccncc2)[C@H](C)CN([C@@H](C)CO)C3=O)n(C)n1 | 7.5 | 2.8 | . | 0.1 | 6.4[16.7 µM] | .
CC(C)NC(=O)Nc1ccc2c(c1)CC(=O)N([C@H](C)CO)C[C@H](C)[C@@H](CN(C)C(=O)Nc1ccc3c(c1)OCO3)O2 | 4.7 | -2.0 | . | 99.8* | 11.1[16.7 µM] | .
CO[C@@H]1CN(C)C(=O)c2cc(NC(=O)C3CC3)ccc2OC[C@H](C)N(C(=O)c2ccncc2)C[C@H]1C | -1.2 | -5.2 | . | 102.3* | -5.9[16.7 µM] | .
Cc1cc(Cl)ccc1NC(=S)NCc1ccc(F)cc1 | -4.6 | 5.4 | -2.8 | 92.8* | 29.4 | -5.0
O=C(C[C@H]1C=C[C@H](NS(=O)(=O)c2ccccc2)[C@@H](CO)O1)NCc1ccc(Cl)c(Cl)c1 | -3.3 | 7.1 | . | -14.1 | . | .
C[C@H](CO)N1C[C@H](C)[C@@H](CN(C)C(=O)Nc2ccc3c(c2)OCO3)Oc2ccc(NS(=O)(=O)c3cccs3)cc2C1=O | -0.6 | -1.0 | . | 99.6* | 14.8[16.7 µM] | .
CCS(=O)(=O)N1CCCCN2[C@H](CO)[C@@H](c3ccc(-c4ccc(C#N)cc4)cc3)[C@@H]2C1 | -3.0 | -3.8 | . | 87.9* | 9.9[16.7 µM] | .
C[C@@H]1CN([C@@H](C)CO)S(=O)(=O)c2ccc(C#C[C@@H](C)O)cc2O[C@@H]1CN(C)C(=O)C1CCCCC1 | 5.3 | -5.3 | . | 105.2* | 4.3[16.7 µM] | .
C[C@@H]1CN([C@@H](C)CO)C(=O)CCCn2cc(nn2)CO[C@@H]1CN(C)C(=O)NC1CCCC1 | 2.2 | 2.2 | . | 117.2* | 21.0[16.7 µM] | .
CC(=O)c1ccc(NS(=O)(=O)c2ccc3c(c2)N(C)CCO3)cc1 | -5.2 | -5.4 | 0.6 | 0.2 | 134.4* | -14.6
Cc1ccc2nc(-c3cccc(Br)c3)c(Cc3cccc(Cl)c3)n2c1 | 5.8 | 25.3* | . | 0.4 | 4.0 | .
CC1CCN(C(=S)c2ccc(O)cc2)CC1 | 0.5 | . | -17.8 | -3.3 | 248.3* | -4.5
C[C@H](CO)N1C[C@H](C)[C@H](CN(C)Cc2ccc(C(=O)Nc3ccccc3N)cc2)Oc2c(NC(=O)c3ccc(-c4nccs4)cc3)cccc2C1=O | -0.8 | 18.0 | . | 2.1 | 7.9[16.7 µM] | .
COCC(C)n1c(SCC(=O)NNC(=O)c2ccccc2)nc2ccccc2c1=O (configuration not stated) | -6.7 | 8.2 | 5.4 | 0.0 | -3.0 | -4.5
COCCNC(=O)C[C@@H]1CC[C@H]2[C@@H](COC[C@H](O)CN2Cc2cccc(-c3ccncc3)c2)O1 | 4.1 | 0.1 | . | 108.5* | -2.5[16.7 µM] | .
C[C@@H]1CN([C@@H](C)CO)S(=O)(=O)c2ccc(C#C[C@@H](C)O)cc2O[C@H]1CN(C)Cc1ccncc1 | 0.4 | 3.1 | . | -1.3 | 0.5[16.7 µM] | .
Cc1ccc(/C=C2\SC(=S)N(NS(=O)(=O)c3ccc(C)cc3)C2=O)cc1 | -13.1 | -0.2 | -2.2 | 120.6* | -4.1 | -12.8
O=C(CN1c2ccccc2Sc2ccccc21)NNC(=O)Nc1cccc(Cl)c1 | 3.8 | -1.7 | 3.5 | -2.2 | 112.7* | -12.9
C#CCOCCOCCOCCNc1nc(N2CCOCC2)nc(N2CCN(C(=O)[C@H](Cc3cc4ccccc4[nH]3)n3cc([C@@H](N)C(C)CC)nn3)CC2)n1 (some centres not stated) | 3.5 | 1.5 | 9.1 | 4.8 | -6.9 | -16.9
O=C(C[C@@H]1C=C[C@H](NC(=O)c2ccccn2)[C@H](CO)O1)NCc1cc(F)cc(F)c1 | 3.3 | 5.3 | . | 0.8 | . | .
SMILES | PglD DTNB | ERp5 inh | PDI inh | Cneo AK release | miR-122 sensor | PvdQ acylase
COc1ccc(/C=C/C(=O)c2ccoc2)cc1 | 0.1 | 3.5 | 5.5 | 0.5 | . | 40.0*
Cc1noc(C)c1S(=O)(=O)Nc1ccc2c(c1)C(=O)N([C@H](C)CO)C[C@@H](C)[C@@H](CN(C)C(=O)CCCN(C)C)OCCCC[C@H](C)O2 | 0.6 | . | . | -5.7 | -4.0[16.7 µM] | .
CC(=O)c1ccc(NS(=O)(=O)c2cc3c(cc2C)N(C)CCO3)cc1 | -3.0 | -3.2 | -1.0 | 7.2 | 70.5 | -1.7
C[C@@H]1CN([C@@H](C)CO)C(=O)c2cccc(NC(=O)C3CCOCC3)c2O[C@@H]1CN(C)Cc1ccc(C(F)(F)F)cc1 | -0.3 | -6.5 | . | 0.5 | 2.1[16.7 µM] | .
C[C@H]1CCCCO[C@@H](CN(C)C(=O)C2CCCCC2)[C@@H](C)CN([C@@H](C)CO)C(=O)c2cc(NC(=O)c3ccccc3)ccc2O1 | -1.8 | 9.8 | . | 0.8 | 1.1[16.7 µM] | .
COc1ccc(C(=O)Nc2nc3ccccc3[nH]2)cc1 | -3.8 | -0.2 | 0.6 | -4.3 | -6.0 | -2.2
COc1ccc(NC(=O)N(C)C[C@H]2OCCCC[C@@H](C)Oc3ccc(NC(=O)c4ccccc4)cc3C(=O)N([C@@H](C)CO)C[C@H]2C)cc1 | -4.9 | -2.5 | . | 102.0* | 12.5[16.7 µM] | .
N#Cc1cccnc1Nc1ccc(Cl)cc1 | -2.2 | -9.4 | 10.6 | 0.8 | 11.8 | 32.2*
CS(=O)(=O)Nc1ccc2c(c1)[C@@H]1C[C@@H](CC(=O)NCCc3ccccc3)O[C@H](CO)[C@@H]1O2 | 3.0 | 1.5 | . | -2.9 | -2.0[16.7 µM] | .
O=S(=O)(Nc1cccc(S(=O)(=O)N2CCCC2)c1)c1ccc(Br)cc1 | 11.6 | -1.4 | -3.8 | -0.3 | 44.4 | .
COc1ccc2c3c(n(C)c2c1)[C@H](CO)N(C(=O)CC1CC1)CC31CCN(Cc2ccncc2)CC1 | . | -0.9 | . | . | . | .
O=C1N[C@@H](Cc2ccccc2)[C@@H](c2ccco2)O1 | 0.8 | 4.2 | -4.2 | -1.1 | 4.8 | 48.7*
C[C@H]1CN([C@@H](C)CO)S(=O)(=O)c2ccc(C#Cc3cccc(F)c3)cc2O[C@@H]1CN(C)C(=O)NC1CCCCC1 | 0.0 | 14.0 | . | 102.2* | 32.2[16.7 µM] | .
CC(=O)N1[C@@H]2CN(S(=O)(=O)c3ccccc3F)c3ccccc3[C@@H]2[C@@H]1CO | 1.2 | 20.1 | . | 91.9* | 33.3[16.7 µM] | .
N#Cc1ccc(-n2nnc3ccccc3c2=O)c([N+](=O)[O-])c1 | 12.6 | 1.0 | 5.5 | 0.8 | 2.0 | -1.9
COc1ccc(CNC(=O)C(c2ccco2)N(C(=O)c2csnn2)c2cccc(C)c2C)cc1 (configuration not stated) | 0.6 | . | 4.0 | 1.4 | 97.4* | -11.4
COc1ccc2c3c([nH]c2c1)[C@H](CO)N(Cc1nccs1)CC31CN(C(=O)C2CCCCC2)C1 | . | 3.9 | . | . | . | .

Bioassay records deposited in PubChem BioAssay by Broad Institute.
